Source: ChEMBL document CHEMBL4680075, “Small-Molecule CD4-Mimics: Structure-Based Optimization of HIV-1 Entry Inhibition” (ACS Med Chem Lett, 2016)

Assays:
[1] = test system: Human immunodeficiency virus 1; assay: Binding affinity to HIV1 YU-2 gp120 assessed as change in enthalpy by isothermal titration calorimetric analysis
[2] = test system: Human immunodeficiency virus 1; assay: Binding affinity to HIV1 YU-2 gp120 assessed as change in gibbs free energy by isothermal titration calorimetric analysis
[3] = Binding affinity to HIV1 YU-2 gp120 by isothermal titration calorimetric analysis; parameters: species or system Human immunodeficiency virus 1
[4] = test system: Human immunodeficiency virus 1; assay: Binding affinity to HIV1 YU-2 gp120 assessed as change in entropy by isothermal titration calorimetric analysis
[5] = test system: Human immunodeficiency virus 1; assay: Antiviral activity against HIV1 AD8 infected in dog Cf2Th/CD4-CCR5 cells assessed as inhibition of viral entry incubated for 30 mins prior to infection and measured after 48 hrs post infection by luciferase reporter gene assay; format: functional, organism-based; conditions: Human immunodeficiency virus 1, AD8, Cf2Th-CCR5
How it was run: (§1)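 Cf2Th-CD4/CCR5 target cells infected with recombinant luciferase-expressing HIV-1 pseudoviruses bearing the indicated strain's envelope glycoproteins, with compound at increasing concentrations; infection read as target-cell luciferase activity, expressed as percent of infection without compound; IC50 derived from this.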

[6] = test system: Human immunodeficiency virus 1; assay: Antiviral activity against HIV1 JRFL infected in dog Cf2Th/CD4-CCR5 cells assessed as inhibition of viral entry incubated for 30 mins prior to infection and measured after 48 hrs post infection by luciferase reporter gene assay; format: functional, organism-based; conditions: Human immunodeficiency virus 1, JRFL; how it was run: as §1
[7] = test system: Human immunodeficiency virus 1; assay: Antiviral activity against HIV1 pseudotyped with A-MLV envelop glycoprotein infected in dog Cf2Th/CD4-CCR5 cells assessed as inhibition of viral entry incubated for 30 mins prior to infection and measured after 48 hrs post infection by luciferase reporter gene assay; format: functional, organism-based; conditions: Human immunodeficiency virus 1, Cf2Th-CCR5
How it was run: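 Control counterscreen: Cf2Th-CD4/CCR5 cells infected with luciferase-expressing HIV-1 pseudotyped with amphotropic murine leukemia virus envelope glycoproteins, compound at increasing concentrations; luciferase activity in target cells as percent of no-compound infection; IC50 from this.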

[8] = test system: Human immunodeficiency virus 1; assay: Antiviral activity against HIV1 YU-2 infected in dog Cf2Th/CD4-CCR5 cells assessed as inhibition of viral entry incubated for 30 mins prior to infection and measured after 48 hrs post infection by luciferase reporter gene assay; format: functional, organism-based; conditions: Human immunodeficiency virus 1, YU-2, Cf2Th-CCR5; how it was run: as §1
[9] = test system: Human immunodeficiency virus 1; assay: Antiviral activity against HIV1 Clade B infected in human TZM-bl cells assessed as inhibition of viral entry incubated for 30 mins prior to infection and measured after 48 hrs post infection by luciferase reporter gene assay; format: functional, organism-based; conditions: Human immunodeficiency virus 1, Clade B
[10] = test system: Human immunodeficiency virus 1; assay: Antiviral activity against HIV1 Clade C infected in human TZM-bl cells assessed as inhibition of viral entry incubated for 30 mins prior to infection and measured after 48 hrs post infection by luciferase reporter gene assay; format: functional, organism-based; conditions: Human immunodeficiency virus 1, Clade C

Row | SMILES | deltaH [1] [kcal/mol] | deltaG [2] [kcal/mol] | Kd [3] [nM] | -TdeltaS [4] [kcal/mol] | IC50 [5] [µM] | IC50 [6] [µM] | IC50 [7] [µM] | IC50 [8] [nM] | IC50 [9] [µM] | IC50 [10] [µM]
1 | CNCc1ccc2c(c1)[C@@H](NC(=O)C(=O)Nc1ccc(Cl)c(F)c1)[C@H](CNC(=N)N)C2 | -11.3 | -7.5 | 3400 | 3.8 | > 100 | > 100 | > 100 | 87800 |  | 
2 | CN(Cc1ccc2c(c1)C[C@H](CNC(=N)N)[C@H]2NC(=O)C(=O)Nc1ccc(Cl)c(F)c1)C(=N)N | -15.4 | -9.6 | 95 | 5.8 | 1.6 | 6.1 | > 100 | 800 |  | 
3 | CNCc1ccc2c(c1)C[C@@H](CNC(=N)N)[C@@H]2NC(=O)C(=O)Nc1ccc(Cl)c(F)c1 | -13.2 | -8.1 | 1200 | 5.1 |  | > 100 | > 100 | 21000 |  | 
4 | CNCc1ccc2c(c1)C[C@H](CNC(=N)N)[C@H]2NC(=O)C(=O)Nc1ccc(Cl)c(F)c1 | -20.7 | -10 | 47 | 10.7 | 3.1 | 14.5 | > 100 | 1300 | 3.5 | 17
5 | CNCc1ccc2c(c1)[C@H](NC(=O)C(=O)Nc1ccc(Cl)c(F)c1)[C@@H](CNC(=N)N)C2 | -28.2 | -10.4 | 24 | 17.8 | 6.7 | 37.3 | > 100 | 2100 |  | 
6 | N=C(N)NC[C@H]1Cc2ccccc2[C@@H]1NC(=O)C(=O)Nc1ccc(Cl)c(F)c1 | -17.9 | -9.5 | 110 | 8.4 | 8.5 | 66.8 | 94.3 | 3800 |  | 
7 | CN(Cc1ccc2c(c1)[C@H](NC(=O)C(=O)Nc1ccc(Cl)c(F)c1)[C@@H](CNC(=N)N)C2)C(=N)N | -14.2 | -9.6 | 95 | 4.6 | 1.2 | 19.7 | 83.7 | 1600 |  | 
